Calls of active or inactive are those of the source.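 How the source made its calls: active means IC50 no more than ten times the top valid dose, with luminescence dropping as cells die; inconclusive means flat curve losing 30 to 70% of signal, or poor fit; inactive means the rest, including signal rises.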
Test system: ldlA[mSR-BI] CHO cells viability, CellTiter-Glo ATP, 3 h
Assay: cytotoxicity in ldlA[mSR-BI] cells, dose response, cytotoxicity control for SR-BI HDL uptake inhibitor project, cell-based, CellTiter-Glo, 3 h, dry powder (AID 540246)
Settings: not given
Summary of the method: (§1)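 Test system: ldlA[mSR-BI] cells, viability (cytotoxicity counter-screen); buffer or medium: Ham's F12 plus 10% FCS; incubation: 3 h compound treatment, 37 °C; measured by: luminescence from Cell Titer Glo luciferase reagent sensing cellular ATP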

SMILES | IC50
O=C(Nc1cc(Cl)ccc1Cl)c1cc(Cl)ccc1NS(=O)(=O)c1ccc(Cl)c([N+](=O)[O-])c1 | > 35 µM (inactive)
Cc1cc(C(=O)C(C)OC(=O)C2=NNC(=O)CC2)c(C)n1-c1ccc(OC(F)F)cc1 (stereo not given) | > 35 µM (inactive)
CCOC(=O)Nc1cccc(NC(=O)c2cc(OC)cc(OC)c2)c1 | > 35 µM (inactive)
O=C(Nc1ccc(-c2nc3ccc(NC(=O)c4ccccc4)cc3[nH]2)cc1)c1ccccc1 | 37.8 µM
C[C@H]1CN([C@@H](C)CO)C(=O)c2cccc(NC(=O)Nc3ccccc3)c2O[C@@H]1CN(C)Cc1ccc(Cl)c(Cl)c1 | 66.5 µM
Cc1ccc2oc(-c3cccc(NC(=O)c4cc(-n5cnnc5)ccc4Cl)c3)nc2c1 | 31.7 µM
C[C@H]1CN([C@@H](C)CO)C(=O)c2cccc(NC(=O)Nc3ccc(F)cc3)c2O[C@@H]1CN(C)Cc1ccc(Cl)c(Cl)c1 | 48.1 µM
COc1ccc(-c2nnn(CC(=O)N(C3CCCCC3)C(C)C(=O)NC3CCCC3)n2)cc1OC (stereo not given) | > 35 µM (inactive)
CCOc1ccccc1/C=C/c1onc(C)c1S(=O)(=O)N1CCC(C(=O)NC(C)(C)C)CC1 | > 35 µM (inactive)

Test system: not listed separately
Assay: as above
Settings: ldlA[mSR-BI] CHO cells viability, CellTiter-Glo ATP, 3 h; at 30 µM (top of the series)
Summary of the method: as §1

SMILES | activity change, negative = cytotoxicity
C[C@H]1CN([C@@H](C)CO)C(=O)c2cc(NC(=O)Cc3cn(C)c4ccccc34)ccc2O[C@H]1CN(C)S(=O)(=O)c1ccc(F)cc1 | -3.79% (inactive)

Same assay, conditions: ldlA[mSR-BI] CHO cells viability, CellTiter-Glo ATP, 3 h; at 35 µM (top of the series)

SMILES | activity change, negative = cytotoxicity
C[C@H]1CN([C@@H](C)CO)C(=O)c2cc(NC(=O)Cc3cn(C)c4ccccc34)ccc2O[C@@H]1CN(C)S(=O)(=O)c1ccc(F)cc1 | 6.2% (inactive)
C[C@@H]1CN([C@H](C)CO)C(=O)c2cc(NC(=O)Cc3cn(C)c4ccccc34)ccc2O[C@H]1CN(C)S(C)(=O)=O | 0.836% (inactive)
Nc1ccc(C(=O)Nc2ccc(-c3nc4ccc(NC(=O)c5ccc(N)cc5)cc4[nH]3)cc2)cc1 | 11.1% (inactive)
C[C@H]1CN([C@@H](C)CO)C(=O)c2cc(NC(=O)Nc3ccccc3)ccc2O[C@@H]1CN(C)Cc1ccc(Cl)c(Cl)c1 | -3.65% (inactive)
CCC(=O)N1CCc2cc(-c3csc(NC(=O)c4ccco4)n3)ccc21 | -3.84% (inactive)
C[C@@H]1CN([C@H](C)CO)C(=O)c2cc(NC(=O)Cc3cn(C)c4ccccc34)ccc2O[C@@H]1CN(C)S(=O)(=O)c1ccc(F)cc1 | 4.76% (inactive)
C[C@H]1CN([C@@H](C)CO)C(=O)c2cccc(NC(=O)Nc3ccccc3)c2O[C@@H]1CN(C)Cc1ccccc1 | 6.56% (inactive)
N#Cc1sc2nc(C3CC3)cc(-c3ccc(Cl)cc3)c2c1N | -2.17% (inactive)
Cc1cc(SC(C)C(=O)Nc2ncc(Cl)cc2Cl)nc2ccccc12 (stereo not given) | -7.81% (inactive)
O=C(Nc1cc(C(F)(F)F)ccc1Cl)c1ccccc1NS(=O)(=O)c1ccc(Cl)cc1 | 4.37% (inactive)
C[C@@H]1CN([C@H](C)CO)C(=O)c2cc(NC(=O)Cc3cn(C)c4ccccc34)ccc2O[C@H]1CN(C)S(=O)(=O)c1ccc(Cl)cc1 | 1.29% (inactive)
CCn1c(COc2c(C)cccc2C)nnc1SCC(=O)N1CCN(c2ccccc2)CC1 | -2.44% (inactive)
C[C@H](CO)N1C[C@H](C)[C@H](CN(C)S(=O)(=O)c2ccc(F)cc2)Oc2ccc(NS(C)(=O)=O)cc2C1=O | -0.83% (inactive)
C[C@H]1CN([C@@H](C)CO)C(=O)c2cccc(NC(=O)Nc3ccccc3)c2O[C@@H]1CN(C)Cc1ccc(C(F)(F)F)cc1 | 0.509% (inactive)
O=C(Nc1cccc(NC(=O)c2cc([N+](=O)[O-])ccc2Cl)n1)c1cc([N+](=O)[O-])ccc1Cl | -3.61% (inactive)
CNC[C@@H]1Oc2ccc(NC(=O)Cc3cn(C)c4ccccc34)cc2C(=O)N([C@H](C)CO)C[C@H]1C | -2.77% (inactive)
C[C@H]1CN([C@@H](C)CO)C(=O)c2cccc(NS(C)(=O)=O)c2O[C@@H]1CN(C)Cc1ccc(Cl)c(Cl)c1 | 7.9% (inactive)
Cc1cc(C)c2c(c1)NC(c1cc3c(cc1Br)OCO3)C1CC=CC21 (stereo not given) | -1.84% (inactive)
O=C(Nc1ccc(-c2nc3cc(NC(=O)c4ccccc4Cl)ccc3o2)cc1)c1ccccc1Cl | 15.2% (inactive)
C[C@H](CO)N1C[C@H](C)[C@H](CN(C)S(=O)(=O)c2ccc(F)cc2)Oc2ccc(NC(=O)Cc3ccccc3)cc2C1=O | 2.52% (inactive)
CCOC(=O)N1CCC(NC(=O)c2ccc3c(c2)N(Cc2ccc(F)cc2)CCS3)CC1 | -2.37% (inactive)
COC(=O)c1cn(C(=O)c2cccc3ccccc23)c2ccccc12 | -9.72% (inactive)
C[C@H]1CN([C@@H](C)CO)C(=O)c2cccc(NC(=O)Nc3ccccc3)c2O[C@@H]1CN(C)C | -3.85% (inactive)
C[C@@H]1CN([C@@H](C)CO)C(=O)c2cc(NC(=O)Cc3cn(C)c4ccccc34)ccc2O[C@@H]1CN(C)S(=O)(=O)c1ccc(F)cc1 | 6.07% (inactive)
O=C(Nc1ccc(-c2nc3cc(NC(=O)c4ccccc4[N+](=O)[O-])ccc3o2)cc1)c1ccccc1[N+](=O)[O-] | 9.71% (inactive)

SMILES | activity change, negative = cytotoxicity
C[C@@H]1CN([C@H](C)CO)C(=O)Cc2cc(NC(=O)Cc3cn(C)c4ccccc34)ccc2O[C@H]1CN(C)S(=O)(=O)c1ccc(F)cc1 | -1% (inactive)
Cc1cc(C)n(CC(=O)NC2CCCc3c2cnn3-c2ccc(C)c(C)c2)n1 (stereo not given) | 0.308% (inactive)
CC(OC(=O)c1cccc(NS(C)(=O)=O)c1)C(=O)Nc1ccc(N2CCOCC2)cc1 (stereo not given) | -2.45% (inactive)
CCc1cc2cc3c(cc2nc1SCC(=O)OC(C)C)OCO3 | 0.059% (inactive)
CCc1sc(N2C(=O)C3C4CCC(C4=C(C)C)C3C2=O)nc1-c1ccccc1 (stereo not given) | 3.35% (inactive)
C[C@@H]1CN([C@@H](C)CO)C(=O)c2cc(NC(=O)Cc3cn(C)c4ccccc34)ccc2O[C@H]1CN(C)S(=O)(=O)c1ccc(F)cc1 | -10.2% (inactive)
CC(C)(C)NC(=O)N1CCN(c2ncccc2C(F)(F)F)CC1 | 5.12% (inactive)
COc1ccc([C@H]2CC(=O)C=C(c3cccc4c3sc3ccccc34)C2)cc1OC | 3.09% (inactive)
COc1cccc(-c2csc(N3CCN(C(=S)Nc4cccc(Cl)c4)CC3)n2)c1 | -1.79% (inactive)
C[C@@H]1CN([C@H](C)CO)C(=O)c2cc(NC(=O)Cc3cn(C)c4ccccc34)ccc2O[C@H]1CN(C)C(=O)Nc1ccc(F)cc1 | 0.369% (inactive)
O=C(Nc1ccccc1Cl)c1ccccc1NS(=O)(=O)c1ccccc1 | 0.062% (inactive)
C[C@H]1CN([C@@H](C)CO)C(=O)c2cccc(N(C)C)c2O[C@@H]1CN(C)Cc1ccc(Cl)c(Cl)c1 | -9.85% (inactive)
O=C(Nc1ccc(-c2nc3ccc(NC(=O)c4ccccc4[N+](=O)[O-])cc3[nH]2)cc1)c1ccccc1[N+](=O)[O-] | 6.25% (inactive)
C[C@H]1CN([C@@H](C)CO)C(=O)c2cccc(NC(=O)Nc3ccccc3)c2O[C@@H]1CN(C)S(C)(=O)=O | -2.86% (inactive)
C[C@@H]1CN([C@H](C)CO)C(=O)c2cc(NC(=O)Cc3cn(C)c4ccccc34)ccc2O[C@H]1CN(C)S(=O)(=O)c1ccccc1 | 1.67% (inactive)
COc1ccc(OC)c(CCNC(=O)c2ccc3c(c2)N(Cc2ccc(F)cc2)CCS3)c1 | -8.19% (inactive)
CC(C)OCCCNC(=O)c1ccc(C2SCC(=O)N2Cc2ccco2)cc1 (stereo not given) | 0.099% (inactive)
O=C(Nc1ccc(-c2nc3ccc(NC(=O)c4ccc(Cl)cc4)cc3[nH]2)cc1)c1ccc(Cl)cc1 | 5.01% (inactive)
O=C(Nc1ccc(-c2nc3cc(NC(=O)c4ccc(NC(=O)c5cccc6ccccc56)cc4)ccc3[nH]2)cc1)c1ccc(NC(=O)c2cccc3ccccc23)cc1 | -0.376% (inactive)
CC(C)NC(=O)Nc1cccc2c1O[C@H](CN(C)Cc1ccc(Cl)c(Cl)c1)[C@@H](C)CN([C@@H](C)CO)C2=O | 3.16% (inactive)
C[C@H](CO)N1C[C@H](C)[C@H](CN(C)S(=O)(=O)c2ccc(F)cc2)Oc2ccc(NC(=O)Cc3cn(C)c4ccccc34)cc2C1=O | -7.27% (inactive)
C[C@@H]1CN([C@H](C)CO)C(=O)c2cc(NC(=O)Cc3cn(C)c4ccccc34)ccc2O[C@H]1CN(C)S(=O)(=O)c1ccc(F)cc1 | 3.35% (inactive)
C[C@H](CO)N1C[C@H](C)[C@H](CN(C)S(=O)(=O)c2ccc(F)cc2)Oc2ccc(NC(=O)CCC(F)(F)F)cc2C1=O | 0.245% (inactive)
O=C(Nc1cc(Cl)ccc1Cl)c1cc(Br)ccc1NS(=O)(=O)c1ccc(Cl)c([N+](=O)[O-])c1 | -7.81% (inactive)
C[C@H](CO)N1C[C@H](C)[C@@H](CN(C)S(=O)(=O)c2ccc(F)cc2)Oc2ccc(NC(=O)Cc3cn(C)c4ccccc34)cc2C1=O | 4.04% (inactive)
